The source made the active and inactive calls. The rule behind the calls is not given here.
Experiments:
[1] = tested on: U-87 MG; assay: Anti-angiogenic activity in tumor of human U87MG cells xenografted in nude BALB/c mouse assessed as reduction in CD31 staining at 50 mg/kg, ip administered for 14 days by immunohistochemistry; format: functional, organism-based; details: U-87MG ATCC
In short: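 Male nude mice bearing subcutaneous right-flank xenografts of 5 x 10⁵ U-87 MG cells; dosing began at about 50 mm³ tumors, ip daily for 14 days. Tumors formalin-fixed, paraffin sections 3 µm; citrate pH 6 antigen retrieval at 95-98 °C; primary antibody overnight at 4 °C, HRP secondary, DAB. Positive area quantified by optical density at x200, 4 images per tumor; mean ± SEM, one-way ANOVA with Dunnett.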

[2] = Cytotoxicity against human HepG2 cells assessed as cell viability at 250 uM after 72 hrs by MTT assay relative to control; format: cell-based; details: read-out: Activity
In short: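 Cells grown in DMEM with 10% FBS at 37 °C, 5% CO₂; seeded 2 x 10³ cells/well, adhered 24 h, then exposed 72 h. MTT: 1 mg/mL for 3 h, formazan in DMSO, absorbance 595 nm. NRU: neutral red 25 µg/mL in serum-free medium for 3 h, desorbed in ethanol:acetic acid:water. Viability as % of untreated control; mean ± SEM of three to five independent experiments in triplicate.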

[3] = Cytotoxicity against human U87MG cells assessed as cell viability at 250 uM after 72 hrs by neutral red uptake-based assay relative to control; set-up: species or system U-87MG ATCC; details: read-out: Activity
In short: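 Cells kept in DMEM with 10% heat-inactivated FBS, 1% penicillin-streptomycin and 0.1% fungizone at 37 °C, 5% CO₂. U-87 MG seeded at 2 x 10^3 cells/well, RAW 264.7 at 5 x 10^2, adhered 24 h, then exposed 72 h. MTT: 1 mg/mL for 3 h, formazan in DMSO, A595. NRU: 25 μg/mL dye, 3 h, ethanol:acetic acid:water desorb. Untreated wells = 100%; three to five independent experiments in triplicate.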

O=c1[nH]c(CNC(CO)CO)c(I)c(=O)[nH]1
Activity [1]: Active
viability at 72 h, 250 µM [2]: 100%
viability at 72 h, 250 µM [3]: 98%

From ChEMBL document CHEMBL4422632, “Design of Novel Inhibitors of Human Thymidine Phosphorylase: Synthesis, Enzyme Inhibition, in Vitro Toxicity, and Impact on Human Glioblastoma Cancer” (J Med Chem, 2019)
